Source: paper PMC9632315 (The Oncologist, 2022)
Where “and” joins values, the source holds several entries; their conditions need not be identical. Identical values can stand only once.

Assays:
advanced melanoma = conditions: patients with advanced melanoma; median follow-up of 12.4 months; cited from earlier work
IDO1 = conditions: patients with advanced solid tumors; cited from earlier work
[1] = test system: plasma kynurenine production; conditions: cited from earlier work
[2] = stated without reference; cited from earlier work
[3] = Epacadostat plasma pharmacokinetics, noncompartmental analysis; assay type: in vivo, human; conditions: steady state cycle 1/day 8; for AUC / half-life / Tmax: human, plasma, oral; for AUC: AUC0-τ; for half-life: t ½; for Tmax: t max, median (range)
Procedure, shortened: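 Test compound 100 mg oral bid (B, C); pembrolizumab 200 mg IV q3w. A: oxaliplatin 85, leucovorin 400, 5-FU 400 mg/m2 bolus then 1200 mg/m2 per day over 46 h; days 1, 15, 28-day cycles. B: nab-paclitaxel 125, gemcitabine 1000 mg/m2; days 1, 8, 15, 28-day cycles. C: paclitaxel 200 mg/m2, carboplatin AUC 6; day 1, 21-day cycles.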

[4] = group A, mFOLFOX6, individual value (n ≤ 2)
[5] = group C, paclitaxel and carboplatin, individual values (n ≤ 2)
[6] = group D, pemetrexed and platinum agent, individual value (n ≤ 2)
[7] = group G, 5-FU and platinum agent, individual values (n ≤ 2)
[8] = 100 mg twice daily, group B, nab-paclitaxel and gemcitabine, individual value (n ≤ 2)

## placebo plus pembrolizumab: ECHO-301/KEYNOTE-252 control arm: placebo plus the PD-1 inhibitor pembrolizumab
Advanced melanoma
  OS (median): not reached

## NS(=O)(=O)NCCNc1nonc1C(=NO)Nc1ccc(F)c(Br)c1 [Epacadostat]
IDO1
  metabolism of tryptophan to kynurenine, whole blood assays: effectively inhibits
  percentage decrease in kynurenine levels from baseline to day 15: dose dependent
[1]
  maximally tolerated dose: 600 mg BID
[1]; in combination with pembrolizumab, retrospective analysis
  epacadostat dose required for suppression of plasma kynurenine production: 600 mg BID
[2]
  clearance mechanism: cleared predominantly by hepatic glucuronidation
[3]; [4]
  CLss/F: 81.7 L/h
  AUC: 2.79 µM·h
  half-life: 1.78 h
[3]; group B, nab-paclitaxel and gemcitabine, individual value (n ≤ 2)
  CLss/F: 82.6 L/h
[3]; [5]
  AUC0-τ: 2.44 µM·h
  CLss/F: 70.4 L/h and 93.5 L/h
  t ½: 2.62 h and 1.07 h
[3]; [6]
  AUC0-τ: 1.81 µM·h
  CLss/F: 126 L/h
  half-life: 1.3 h
[3]; [7]
  AUC0-τ: 2.81 µM·h
  CLss/F: 76.8 L/h and 81.3 L/h
  t ½: 1.30 h
  AUC: 2.97 µM·h
  half-life: 1.35 h
[3]; [8]
  AUC: 2.76 µM·h
  half-life: 1.42 h
[3]; 100 mg twice daily, group C, paclitaxel and carboplatin, individual values (n ≤ 2)
  AUC: 3.24 µM·h
[3]; group A, mFOLFOX6, N=6
  Tmax: 2.9 h
[3]; group F, gemcitabine and platinum agent, N=7
  Tmax: 2.1 h
[3]; group G, 5-FU and platinum agent, N=8
  Tmax: 3.1 h

## Nc1nc2[nH]cc(CCc3ccc(C(=O)N[C@@H](CCC(=O)O)C(=O)O)cc3)c2c(=O)[nH]1 [pemetrexed, Pemetrexed, reference compound]
[2]
  clearance mechanism: cleared by renal excretion
